We go through one compound from ChEMBL document CHEMBL4665779, “Novel 2-Substituted 3-Hydroxy-1,6-dimethylpyridin-4(1H)-ones as Dual-Acting Biofilm Inhibitors of Pseudomonas aeruginosa” (J Med Chem, 2020).

The source made the active and inactive calls. The calls are words filed in the database; no cut-off is given here.

The subject of series [1] is Pseudomonas aeruginosa PAO1. As to the kind of experiment: Induction of iron chelation in Pseudomonas aeruginosa PAO1 assessed as increase in intracellular pyochelin level at 1.25 to 20 uM in presence of 10 uM FeCl3 by fluorescence microplate reader assay. To be noted: dose microM 1.25-20. The series is classed as cell-based.
The target in series [2] is 3-(3-hydroxydecanoyloxy)decanoate synthase (Pseudomonas aeruginosa (strain ATCC 15692 / PAO1 / 1C / PRS 101 / LMG12228)) (UniProt Q51559). The series is described as follows: Inhibition of rhlA fluorescence in Pseudomonas aeruginosa PAO1 transfected with GFP by measuring fluorescence intensity every 15 mins for 12 hrs by microtiter plate reader assay. The conditions noted are these: dose microM 1.25-20, time 12.0 hrs. In short, it runs like this: (§1)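 PAO1-gfp, PAO1-lasB-gfp, PAO1-rhlA-gfp or PAO1-pqsA-gfp reporters were grown overnight in LB, then diluted in ABTGC medium to OD600 0.02, with compound at 1.25–20 μM. Controls were 0.1% DMSO and a blank. OD600 and GFP fluorescence (ex 485/em 535 nm) were read every 15 min for at least 12 h at 37 °C; triplicate.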

A short description of series [3]: Metal chelating activity assessed as negative logarithm of total free ferric ion concentration in a solution under biological conditions. In short, it runs like this: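 Fluorescence competition with CP645 (6 μM), quenched by Fe-NTA (2 μM) for 30 min before compound (60 μM) was added in Chelex-treated MOPS. Fluorescence was read after 48 h, with DFP as reference. pFe(III) was calculated from relative fluorescence as % = 11.743 pFe(III) − 169. Mean of three determinations.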

Series [4] deals with T1, Anthranilate--CoA ligase (Pseudomonas aeruginosa (strain ATCC 15692 / DSM 22644 / CIP 104116 /JCM 14847 / LMG 12228 / 1C / PRS 101 / PAO1)) (UniProt Q9I4X3).
T1 sequence (whole entry): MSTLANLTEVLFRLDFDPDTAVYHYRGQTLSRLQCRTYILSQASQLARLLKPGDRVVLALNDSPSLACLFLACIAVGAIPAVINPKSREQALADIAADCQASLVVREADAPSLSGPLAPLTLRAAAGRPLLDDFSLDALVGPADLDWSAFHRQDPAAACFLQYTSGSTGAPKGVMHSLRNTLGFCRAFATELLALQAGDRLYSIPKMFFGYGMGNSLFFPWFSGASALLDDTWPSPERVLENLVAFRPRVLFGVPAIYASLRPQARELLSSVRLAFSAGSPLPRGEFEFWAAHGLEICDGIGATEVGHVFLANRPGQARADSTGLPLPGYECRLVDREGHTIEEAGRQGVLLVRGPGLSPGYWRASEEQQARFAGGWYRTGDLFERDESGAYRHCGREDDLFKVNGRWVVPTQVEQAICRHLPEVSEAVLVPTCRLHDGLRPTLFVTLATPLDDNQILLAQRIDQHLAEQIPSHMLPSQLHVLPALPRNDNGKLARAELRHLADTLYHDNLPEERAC
As to the kind of experiment: Inhibition of pqsA fluorescence in Pseudomonas aeruginosa PAO1 transfected with GFP by measuring fluorescence intensity every 15 mins for 12 hrs by microtiter plate reader assay. The conditions noted are these: dose microM 1.25-20, time 12.0 hrs. Summed up:
as §1

The test system of series [5] is Pseudomonas aeruginosa. As to the kind of experiment: Inhibition of biofilm formation in multidrug resistant Pseudomonas aeruginosa 1167 at 20 uM relative to control. The series is classed as functional.
Series [6] concerns Pseudomonas aeruginosa. The series is described as follows: Inhibition of biofilm formation in multidrug resistant Pseudomonas aeruginosa 1129 at 20 uM relative to control. The class given is functional.
Series [7] deals with Pseudomonas aeruginosa. The series is described as follows: Antibiofilm activity against Pseudomonas aeruginosa PAO1 assessed as reduction in biofilm mass after 24 hrs by microtiter plate assay. The series is classed as functional, organism-based. The conditions noted are these: dose microM 1.25-20, time 24.0 hrs. In short, it runs like this: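 PAO1 (OD600 0.05) was cultured in ABTGC medium at 37 °C for 24 h with compound (1.25–20 μM for the dose series). Wells were PBS-washed three times, methanol-fixed for 30 min, air-dried, and stained with 0.1% crystal violet for 30 min. Stain was solubilized in 33% acetic acid and read at 570 nm. Compound stocks were […]. Run in triplicate.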

Series [8] concerns Pseudomonas aeruginosa. As to the kind of experiment: Inhibition of biofilm formation in multidrug resistant Pseudomonas aeruginosa 1121 at 1.25 uM relative to control. The class given is functional.
The test system of series [9] is Pseudomonas aeruginosa. As to the kind of experiment: Inhibition of biofilm formation in multidrug resistant Pseudomonas aeruginosa 1121 at 20 uM relative to control. The series is classed as functional.
For series [10], the system named is Pseudomonas aeruginosa PAO1. As to the kind of experiment: Induction of iron chelation in Pseudomonas aeruginosa PAO1 assessed as increase in intracellular pyoverdin level in presence of 10 uM FeCl3 by fluorescence microplate reader assay. The series is classed as cell-based. The conditions noted are these: dose microM 1.25-20. Summed up: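 PAO1 overnight LB culture was diluted in ABTGC medium to OD600 0.02 ([…]), with compound at 0–20 μM, in medium containing 10 or 50 μM FeCl3. Plates were kept at 37 °C in a plate reader recording OD600, pyoverdine fluorescence (ex 400/em 447 nm) and pyochelin fluorescence (ex 350/em 430 nm). Triplicate.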

The nature of series [11]: Growth inhibition of Pseudomonas aeruginosa PAO1 at 1.25 to 20 uM measured after 10 hrs in ABTGC media. The conditions noted are these: dose 1.25-20 µM.
Series [12] has as its system Pseudomonas aeruginosa. The series is described as follows: Antibiofilm activity against Pseudomonas aeruginosa PAO1 assessed as inhibition of biofilm formation after 18 hrs by crystal violet staining based assay. The conditions noted are these: PAO1, 18 h. The series is classed as functional, organism-based.

In general, inhibition refers to the percentage by which the read-out fell short of the control. For orientation: IC50 means the point on the concentration scale where inhibition reaches its midpoint. Consider `CCCCCCC(=O)NCc1c(O)c(=O)cc(C)n1C`, for which, in series [1], the outcome was Active. Besides, the inhibition entry in [2] and in series [4] was “Dose-dependent effect” throughout. In addition, the pFe3+ in [3] stood at 20.6. Moreover, the inhibition at 20 µM in the series with Pseudomonas aeruginosa [5] worked out at 51.4%; with Pseudomonas aeruginosa [6] it was 40%; in the series on Pseudomonas aeruginosa [9] it was 23.2%. Besides, the Activity entry (in the series with Pseudomonas aeruginosa [7]; in series [10]) was “Dose-dependent effect” each time. Moreover, the inhibition at 1.25 µM in the series on Pseudomonas aeruginosa [8] came out at 11.8%. Besides, in [11], the “growth inhibition (GI)” value is on record as “Non-Toxic”. Also, the IC50 in the series on Pseudomonas aeruginosa [12] was 6.57 µM.
